# Assay results taken from ChEMBL document CHEMBL5257059, “Pyridine-Based 1,2,4-Triazolo-Tethered Indole Conjugates Potentially Affecting TNKS and PI3K in Colorectal Cancer” (ACS Med Chem Lett, 2023).
# The source made the active and inactive calls. No cut-off for these calls is given here.
# Key:
# HT-29 [1] = assay: Induction of ROS generation in human HT-29 cells at 2 uM by CM-H2DCFDA fluorescent probe based flow cytometry analysis (reference value: 0.528%); assay type: functional
# A 172 = assay: Antiproliferative activity against human A-172 cells assessed as inhibition of cell growth incubated for 24 hrs by MTT assay; assay type: functional, cell-based; conditions: A 172, 24 h
# HT-29 [2] = assay: Inhibition of pan-AKT protein expression in human HT-29 cells at 2 uM incubated for 72 hrs by Western blot analysis; assay type: functional, cell-based
# HT-29 [3] = assay: Downregulation of PI3K-p85 expression in human HT-29 cells by immunofluorescence based confocal microscopic analysis; assay type: functional, cell-based
# Summary of the method: (§1)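 HT-29 cells were stained for F-actin with Phalloidin Red alongside immunofluorescent staining of PI3K-p85 (or NF-κB), then examined by fluorescence imaging for actin-filament integrity and p85 signal.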
# DLD-1 = assay: Antiproliferative activity against human DLD-1 cells assessed as inhibition of cell growth incubated for 24 hrs by MTT assay; assay type: functional, cell-based; conditions: DLD-1, 24 h
# HT-29 [4] = assay: Inhibition of beta-actin protein expression in human HT-29 cells at 2 uM incubated for 72 hrs by Western blot analysis; assay type: functional, cell-based
# HT-29 [5] = assay: Antiproliferative activity against human HT-29 cells assessed as inhibition of cell growth incubated for 24 hrs by MTT assay; assay type: functional, cell-based; conditions: HT-29, 24 h
# HT-29 [6] = assay: Induction of cell cycle arrest in human HT-29 cells assessed as accumulation of cells at G2/M phase at 2 uM incubated for 24 hrs by RNase/PI staining based flow cytometry analysis (reference value: 23.695 %); assay type: functional
# HT-29 [7] = assay: Induction of apoptosis in human HT29 cells assessed as increase in early apoptotic cells at 2 uM incubated for 24 hrs by annexin V/PI staining based flow cytometry analysis; assay type: functional, cell-based
# Summary of the method: (§2)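 Annexin/PI double staining of HT-29 cells after 24 h exposure at 1, 2 or 4 μM. Flow cytometry gated early apoptotic, late apoptotic and necrotic populations, reported as % of cells. Comparison to untreated control used two-way ANOVA followed by Tukey's post hoc analysis.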
# HT-29 [8] = assay: Inhibition of AXIN-1 protein expression in human HT-29 cells at 2 uM incubated for 72 hrs by Western blot analysis; assay type: functional, cell-based
# HT-29 [9] = assay: Cytotoxicity against human HT-29 cells assessed as damage of actin filament by F-actin/phalloidin red staining based confocal microscopic analysis; assay type: functional, cell-based; summary of the method: as §1
# [10] = Antiproliferative activity against human Tera-1 cells assessed as inhibition of cell growth incubated for 24 hrs by MTT assay; assay type: functional, cell-based; conditions: Tera-1, 24 h
# A549 = assay: Antiproliferative activity against human A549 cells assessed as inhibition of cell growth incubated for 24 hrs by MTT assay; assay type: functional, cell-based; conditions: A549, 24 h
# HT-29 [11] = assay: Inhibition of nuclear translocation of NFkappaB in human HT-29 cells assessed as reduction in NFkappaB expression in nucleus by immunofluorescence based confocal microscopic analysis; assay type: functional, cell-based
# Summary of the method: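 HT-29 colon cancer cells were treated with test compounds, then immunostained for NF-κB and co-stained for F-actin. Nuclear NF-κB signal was read by immunofluorescence imaging.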
# Caco-2 = assay: Antiproliferative activity against human Caco-2 cells assessed as inhibition of cell growth incubated for 24 hrs by MTT assay; assay type: functional, cell-based; conditions: Caco-2, 24 h
# [12] = molecular target: T1, Catenin beta-1 (Homo sapiens) (UniProt P35222); assay: Inhibition of beta-catenin phosphorylation in human HT-29 cells at 2 uM incubated for 72 hrs by Western blot analysis; assay type: cell-based
# T1 sequence (whole entry): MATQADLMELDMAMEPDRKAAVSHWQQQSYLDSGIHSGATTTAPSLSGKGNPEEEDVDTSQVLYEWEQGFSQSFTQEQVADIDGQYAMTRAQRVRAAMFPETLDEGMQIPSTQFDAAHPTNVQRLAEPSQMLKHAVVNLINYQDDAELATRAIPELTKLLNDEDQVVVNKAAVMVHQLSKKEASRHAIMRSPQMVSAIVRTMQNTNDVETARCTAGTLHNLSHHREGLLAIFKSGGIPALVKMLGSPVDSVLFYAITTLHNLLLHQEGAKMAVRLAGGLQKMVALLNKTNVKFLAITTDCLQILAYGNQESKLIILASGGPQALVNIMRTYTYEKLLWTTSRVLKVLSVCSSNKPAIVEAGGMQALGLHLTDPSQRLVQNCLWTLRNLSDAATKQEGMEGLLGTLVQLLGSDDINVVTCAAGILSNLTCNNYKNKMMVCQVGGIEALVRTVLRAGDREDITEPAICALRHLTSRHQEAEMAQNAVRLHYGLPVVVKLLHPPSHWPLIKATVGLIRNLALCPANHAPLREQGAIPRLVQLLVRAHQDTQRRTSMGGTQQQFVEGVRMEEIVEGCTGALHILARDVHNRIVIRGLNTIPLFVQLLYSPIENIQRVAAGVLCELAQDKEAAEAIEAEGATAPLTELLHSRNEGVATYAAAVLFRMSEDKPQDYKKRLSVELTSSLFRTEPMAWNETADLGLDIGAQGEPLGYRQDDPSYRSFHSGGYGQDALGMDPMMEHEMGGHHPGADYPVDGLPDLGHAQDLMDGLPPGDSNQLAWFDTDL
# HT-29 [13] = assay: Induction of mitochondrial damage in human HT-29 cells assessed as increase in monomer formation at 1 uM incubated for 24 hrs by JC-1 staining based flow cytometry analysis; assay type: functional, cell-based
# Summary of the method: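 HT-29 cells exposed 24 h to test agent at 1, 2 or 4 μM, then stained with JC-1. Flow cytometry scored the % of cells in JC-1 aggregate versus monomer populations. Treated groups were compared with untreated control by two-way ANOVA with Tukey's post hoc test.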
# [14] = molecular target: Glycogen synthase kinase-3 beta (Homo sapiens) (UniProt P49841); assay: Inhibition of GSK3beta phosphorylation in human HT-29 cells at 1 uM incubated for 72 hrs by Western blot analysis; assay type: cell-based
# Glycogen synthase kinase-3 beta (Homo sapiens), sequence (P49841 whole entry, looked up): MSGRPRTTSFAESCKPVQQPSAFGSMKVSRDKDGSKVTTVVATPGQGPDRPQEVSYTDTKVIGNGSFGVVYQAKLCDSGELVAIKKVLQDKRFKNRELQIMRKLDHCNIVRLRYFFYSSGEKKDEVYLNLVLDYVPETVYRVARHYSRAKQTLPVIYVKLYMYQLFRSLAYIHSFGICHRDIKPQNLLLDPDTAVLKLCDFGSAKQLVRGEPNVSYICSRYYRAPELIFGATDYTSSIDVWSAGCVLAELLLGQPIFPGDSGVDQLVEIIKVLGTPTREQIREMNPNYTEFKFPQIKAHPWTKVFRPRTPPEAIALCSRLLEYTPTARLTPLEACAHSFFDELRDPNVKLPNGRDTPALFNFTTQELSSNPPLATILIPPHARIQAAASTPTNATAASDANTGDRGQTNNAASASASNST
# HT-29 [15] = assay: Inhibition of phosphorylated GSK-3beta protein expression in human HT-29 cells at 1 uM incubated for 72 hrs by Western blot analysis; assay type: functional, cell-based
# HT-29 [16] = assay: Induction of ROS generation in human HT-29 cells at 1 uM by CM-H2DCFDA fluorescent probe based flow cytometry analysis (reference value: 0.528%); assay type: functional
# HT-29 [17] = assay: Inhibition of APC protein expression in human HT-29 cells at 4 uM incubated for 72 hrs by Western blot analysis; assay type: functional, cell-based
# HT-29 [18] = assay: Inhibition of PI3K-p85 protein expression in human HT-29 cells at 4 uM incubated for 72 hrs by Western blot analysis; assay type: functional, cell-based
# [19] = molecular target: Phosphatidylinositol 3-kinase regulatory subunit alpha (Homo sapiens) (UniProt P27986); assay: Inhibition of PI3K-P85 phosphorylation in human HT-29 cells at 4 uM incubated for 72 hrs by Western blot analysis; assay type: cell-based
# Phosphatidylinositol 3-kinase regulatory subunit alpha (Homo sapiens), sequence (P27986 whole entry): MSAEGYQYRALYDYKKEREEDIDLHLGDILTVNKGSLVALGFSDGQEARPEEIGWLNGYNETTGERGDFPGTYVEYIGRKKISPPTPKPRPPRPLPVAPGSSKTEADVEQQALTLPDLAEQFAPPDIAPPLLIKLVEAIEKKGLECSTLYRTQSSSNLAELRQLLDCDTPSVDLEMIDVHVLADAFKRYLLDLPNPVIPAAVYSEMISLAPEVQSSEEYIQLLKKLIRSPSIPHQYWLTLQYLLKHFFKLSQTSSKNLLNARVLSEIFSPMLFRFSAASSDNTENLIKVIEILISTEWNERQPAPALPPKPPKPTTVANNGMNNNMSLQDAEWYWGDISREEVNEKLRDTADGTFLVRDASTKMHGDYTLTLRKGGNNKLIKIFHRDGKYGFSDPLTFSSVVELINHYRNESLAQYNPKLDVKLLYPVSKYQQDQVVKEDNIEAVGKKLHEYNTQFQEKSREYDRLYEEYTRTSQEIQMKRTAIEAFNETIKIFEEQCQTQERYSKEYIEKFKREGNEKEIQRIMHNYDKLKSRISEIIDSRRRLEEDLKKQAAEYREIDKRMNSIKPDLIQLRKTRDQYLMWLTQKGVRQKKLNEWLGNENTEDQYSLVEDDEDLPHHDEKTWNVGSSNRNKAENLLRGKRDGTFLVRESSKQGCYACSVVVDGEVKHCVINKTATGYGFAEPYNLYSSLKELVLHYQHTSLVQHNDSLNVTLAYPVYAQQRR
# [20] = molecular target: 182 kDa tankyrase-1-binding protein (Homo sapiens) (UniProt Q9C0C2); assay: Inhibition of TAB-182 phosphorylation in human HT-29 cells at 4 uM incubated for 72 hrs by Western blot analysis; assay type: cell-based
# 182 kDa tankyrase-1-binding protein (Homo sapiens), sequence (Q9C0C2 whole entry): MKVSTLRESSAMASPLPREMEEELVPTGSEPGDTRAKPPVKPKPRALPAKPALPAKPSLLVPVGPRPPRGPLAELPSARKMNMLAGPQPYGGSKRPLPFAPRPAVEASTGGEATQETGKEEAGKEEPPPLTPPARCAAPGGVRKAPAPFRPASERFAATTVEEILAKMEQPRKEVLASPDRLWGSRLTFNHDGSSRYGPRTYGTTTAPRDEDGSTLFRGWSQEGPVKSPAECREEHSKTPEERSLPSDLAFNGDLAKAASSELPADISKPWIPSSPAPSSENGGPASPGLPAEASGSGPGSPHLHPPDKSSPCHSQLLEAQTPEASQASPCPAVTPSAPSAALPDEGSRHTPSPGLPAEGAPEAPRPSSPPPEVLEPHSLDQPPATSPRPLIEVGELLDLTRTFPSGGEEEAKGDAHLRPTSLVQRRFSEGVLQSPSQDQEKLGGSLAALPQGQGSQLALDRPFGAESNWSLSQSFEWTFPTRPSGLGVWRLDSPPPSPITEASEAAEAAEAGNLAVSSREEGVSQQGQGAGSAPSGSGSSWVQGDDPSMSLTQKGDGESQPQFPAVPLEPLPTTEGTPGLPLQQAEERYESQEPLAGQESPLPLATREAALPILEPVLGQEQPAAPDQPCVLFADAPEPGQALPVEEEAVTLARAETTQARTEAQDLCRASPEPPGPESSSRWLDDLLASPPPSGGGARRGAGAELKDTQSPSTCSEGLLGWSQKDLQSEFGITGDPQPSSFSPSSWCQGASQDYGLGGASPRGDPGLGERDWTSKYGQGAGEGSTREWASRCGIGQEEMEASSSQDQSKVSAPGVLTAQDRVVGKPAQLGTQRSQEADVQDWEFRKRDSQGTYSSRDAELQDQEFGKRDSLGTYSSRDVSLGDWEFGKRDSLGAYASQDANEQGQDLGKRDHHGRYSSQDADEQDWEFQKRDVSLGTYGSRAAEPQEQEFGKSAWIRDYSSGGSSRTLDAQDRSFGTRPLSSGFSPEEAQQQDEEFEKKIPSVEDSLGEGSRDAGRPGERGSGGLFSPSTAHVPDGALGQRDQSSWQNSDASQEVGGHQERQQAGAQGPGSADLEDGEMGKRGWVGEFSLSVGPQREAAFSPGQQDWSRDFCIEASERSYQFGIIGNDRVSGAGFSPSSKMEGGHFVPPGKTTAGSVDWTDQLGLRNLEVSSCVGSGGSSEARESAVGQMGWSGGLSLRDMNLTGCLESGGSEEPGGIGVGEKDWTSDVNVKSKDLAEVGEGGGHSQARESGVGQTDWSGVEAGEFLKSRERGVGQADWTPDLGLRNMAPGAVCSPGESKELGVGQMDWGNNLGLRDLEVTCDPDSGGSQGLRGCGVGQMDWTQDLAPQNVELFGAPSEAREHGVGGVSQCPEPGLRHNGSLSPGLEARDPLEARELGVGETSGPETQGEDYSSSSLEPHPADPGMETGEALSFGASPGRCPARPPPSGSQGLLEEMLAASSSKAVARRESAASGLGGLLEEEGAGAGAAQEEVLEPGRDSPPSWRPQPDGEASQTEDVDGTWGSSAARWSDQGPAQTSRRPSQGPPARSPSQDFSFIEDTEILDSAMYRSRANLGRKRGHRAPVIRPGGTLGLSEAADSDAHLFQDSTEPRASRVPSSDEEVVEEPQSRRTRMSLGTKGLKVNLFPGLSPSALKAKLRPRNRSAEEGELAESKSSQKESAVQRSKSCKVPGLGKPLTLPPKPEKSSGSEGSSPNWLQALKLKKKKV
# HT-29 [21] = assay: Inhibition of GSK-3beta protein expression in human HT-29 cells at 4 uM incubated for 72 hrs by Western blot analysis; assay type: functional, cell-based
# HT-29 [22] = assay: Induction of apoptosis in human HT29 cells assessed as increase in early apoptotic cells at 4 uM incubated for 24 hrs by annexin V/PI staining based flow cytometry analysis; assay type: functional, cell-based; summary of the method: as §2
# HT-29 [23] = assay: Inhibition of phosphorylated PI3K-p85 protein expression in human HT-29 cells at 4 uM incubated for 72 hrs by Western blot analysis; assay type: functional, cell-based
IC50 (DLD-1) [µM],IC50 (HT-29 [5]) [µM],IC50 (A549) [µM],IC50 (Caco-2) [µM],SMILES,IC50 (A 172) [µM],Activity (HT-29 [3]),Activity (HT-29 [9]),IC50 [10] [µM],inhibition (HT-29 [11]),further results
7,2.4,5.3,9.1,Fc1ccccc1-n1c(SCCc2c[nH]c3ccccc23)nnc1-c1ccncc1,9.5,Active,Active,10.5,Active,Activity (HT-29 [1]): 1.526%; inhibition (HT-29 [2]): Active; inhibition (HT-29 [4]): Active; Activity (HT-29 [6]): 18.982%; Activity (HT-29 [7]): Active; inhibition (HT-29 [8]): Active; inhibition [12]: Active
7,1,6.7,3.9,COc1ccc(-n2c(SCCc3c[nH]c4ccccc34)nnc2-c2ccncc2)cc1,9,Active,Active,4.3,Active,Activity (HT-29 [13]): Active; inhibition [14]: Active; inhibition (HT-29 [15]): Active; Activity (HT-29 [16]): 15.334%
9.3,3.6,25.1,15.5,COc1cccc(-n2c(SCCc3c[nH]c4ccccc34)nnc2-c2ccncc2)c1,26.8,Active,Active,19.4,Active,inhibition (HT-29 [17]): Active; inhibition (HT-29 [18]): Active; inhibition [19]: Active; inhibition [20]: Active; inhibition (HT-29 [21]): Active; Activity (HT-29 [22]): Active; inhibition (HT-29 [23]): Active
